Results published in ChEMBL document CHEMBL1126568, “Nucleosides and nucleotides. 122. 2'-C-cyano-2'-deoxy-1-beta-D-arabinofuranosylcytosine and its derivatives. A new class of nucleoside with a broad antitumor spectrum” (J Med Chem, 1993).

Experiments:
Mus musculus [1] = experiment: Tested for 60-day survivors after administration at 30 mg/kg orally in M5076 mouse reticulum cell sarcoma; type: functional; conditions: route oral
In short: (§1)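 Female BD2F1 mice were implanted s.c. with 1 × 10^6 M5076 cells and dosed orally on days 1, 4, 7, 10, 13 and 16. Vehicle was saline or 5% DMA in 0.5% CMC. Groups had six mice (three at 400 mg/kg), with nine untreated controls. The number of mice alive at 60 days was counted.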

Mus musculus [2] = experiment: Tested for 60-day survivors after administration at 10 mg/kg orally in M5076 mouse reticulum cell sarcoma; type: functional; conditions: route oral; in short: as §1
Mus musculus [3] = experiment: Tested for 60-day survivors after administration at 20 mg/kg orally in M5076 mouse reticulum cell sarcoma; type: functional; conditions: route oral; in short: as §1
Mus musculus [4] = experiment: Percent inhibition against M5076 mouse reticulum cell sarcoma after administration at 40 mg/kg orally on day 20; type: functional; conditions: M5076, 480 h, route oral
In short: (§2)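 Female BD2F1 mice (7-8 weeks, 20-25 g) were given 1 × 10^6 viable M5076 cells s.c. in the axillary region. Drug in saline or 5% DMA/0.5% CMC was given orally on days 1, 4, 7, 10, 13 and 16, with six mice per group and untreated controls. Tumor volume = 0.5 × length × width². Inhibition on day 20 = (1 − Vt/Vc) × 100.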

Mus musculus [5] = experiment: Weight change in M5076 mouse reticulum cell sarcoma after administration at 40 mg/kg orally; type: functional; conditions: route oral
In short: (§3)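 Mice were female BD2F1 bearing s.c. M5076 sarcoma (1 × 10^6 cells) and given oral drug on days 1, 4, 7, 10, 13 and 16. Body weight change (g) = average body weight on day 20 minus average on day 1.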

Mus musculus [6] = experiment: Percent inhibition against M5076 mouse reticulum cell sarcoma after administration at 50 mg/kg orally on day 20; type: functional; conditions: M5076, 480 h, route oral; in short: as §2
Mus musculus [7] = experiment: Weight change in M5076 mouse reticulum cell sarcoma after administration at 30 mg/kg orally; type: functional; conditions: route oral; in short: as §3
Mus musculus [8] = experiment: Percent treated was determined after administration at 30 mg/kg orally; type: functional; conditions: route oral
In short: (§4)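 In female BD2F1 mice bearing s.c. M5076 sarcoma (1 × 10^6 cells), drug was given orally on days 1, 4, 7, 10, 13 and 16, with six mice per treated group and nine untreated controls. T/C (%) = median survival day of treated mice / median survival day of untreated controls × 100.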

Mus musculus [9] = experiment: Tested for 60-day survivors after administration at 50 mg/kg orally in M5076 mouse reticulum cell sarcoma; type: functional; conditions: route oral; in short: as §1
Mus musculus [10] = experiment: Weight change in M5076 mouse reticulum cell sarcoma after administration at 50 mg/kg orally; type: functional; conditions: route oral; in short: as §3
Mus musculus [11] = experiment: Percent treated was determined after administration at 20 mg/kg orally; type: functional; conditions: route oral; in short: as §4
Mus musculus [12] = experiment: Percent inhibition against M5076 mouse reticulum cell sarcoma after administration at 20 mg/kg orally on day 20; type: functional; conditions: M5076, 480 h, route oral; in short: as §2
Mus musculus [13] = experiment: Percent treated was determined after administration at 40 mg/kg orally; type: functional; conditions: route oral; in short: as §4
Mus musculus [14] = experiment: Weight change in M5076 mouse reticulum cell sarcoma after administration at 10 mg/kg orally; type: functional; conditions: route oral; in short: as §3
Mus musculus [15] = experiment: Percent inhibition against M5076 mouse reticulum cell sarcoma after administration at 10 mg/kg orally on day 20; type: functional; conditions: M5076, 480 h, route oral; in short: as §2
Mus musculus [16] = experiment: Weight change in M5076 mouse reticulum cell sarcoma after administration at 20 mg/kg orally; type: functional; conditions: route oral; in short: as §3
Mus musculus [17] = experiment: Percent treated was determined after administration at 50 mg/kg orally; type: functional; conditions: route oral; in short: as §4
Mus musculus [18] = experiment: Tested for 60-day survivors after administration at 40 mg/kg orally in M5076 mouse reticulum cell sarcoma; type: functional; conditions: route oral; in short: as §1
Mus musculus [19] = experiment: Percent treated was determined after administration at 10 mg/kg orally; type: functional; conditions: route oral; in short: as §4
Mus musculus [20] = experiment: Percent inhibition against M5076 mouse reticulum cell sarcoma after administration at 30 mg/kg orally on day 20; type: functional; conditions: M5076, 480 h, route oral; in short: as §2
Mus musculus [21] = experiment: Percent treated was determined after administration at 400 mg/kg orally; type: functional; conditions: route oral
In short: (§5)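 Female BDF₁ mice bearing subcutaneous M5076 (10⁶ cells, axillary). Oral dosing in saline or 5% DMA/0.5% CMC on days 1, 4, 7, 10, 13 and 16. Groups of six (three at 400 mg/kg), nine untreated controls. T/C (%) = median survival day of treated/median survival day of untreated controls × 100; 60-day survivors also recorded.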

Mus musculus [22] = experiment: Weight change in M5076 mouse reticulum cell sarcoma after administration at 300 mg/kg orally; type: functional; conditions: route oral
In short: (§6)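 Female BDF₁ mice with subcutaneous axillary M5076 (10⁶ cells), oral dosing on days 1, 4, 7, 10, 13 and 16 in saline or 5% DMA/0.5% CMC. Body weight change (g) = mean weight on day 20 minus mean weight on day 1.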

ST-KM-1 = experiment: Tested in vitro against ST-KM human stomach adenocarcinoma; type: functional, cell-based; conditions: ST-KM-1, Stomach
In short: (§7)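 MTT growth assay: 2 × 10³ cells/well exposed to compound or left untreated for 72 h. MTT then added for 4 h more; formazan dissolved in DMSO and OD read at 540 nm. % inhibition = [1 − OD sample/OD control] × 100. IC₅₀ (μM) is the concentration giving 50% growth inhibition. Single-concentration inhibition measured at 100 μg/mL.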

Mus musculus [23] = experiment: Tested for 60-day survivors after administration at 200 mg/kg orally in M5076 mouse reticulum cell sarcoma; type: functional; conditions: route oral; in short: as §1
PC-9 = experiment: Tested in vitro against PC-9 human lung adenocarcinoma; type: functional, cell-based; in short: as §7
PC-8 = experiment: Tested in vitro against PC-8 human lung adenocarcinoma; type: functional, cell-based; in short: as §7
Mus musculus [24] = experiment: Tested for 60-day survivors after administration at 100 mg/kg orally in M5076 mouse reticulum cell sarcoma; type: functional; conditions: route oral; in short: as §1
COLO 320 = experiment: Tested in vitro against colo-320 human colon adenocarcinoma; type: functional, cell-based; conditions: COLO 320, Colon; in short: as §7
Mus musculus [25] = experiment: Percent inhibition against M5076 mouse reticulum cell sarcoma after administration at 100 mg/kg orally on day 20; type: functional; conditions: M5076, 480 h, route oral
In short: (§8)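 M5076 cells (10⁶ viable, counted by Trypan blue exclusion) implanted subcutaneously into the axillary region of female BDF₁ mice. Drug given orally on days 1, 4, 7, 10, 13 and 16 after inoculation, in saline or in 5% dimethylacetamide/0.5% carboxymethyl cellulose. Six mice per group (three at 400 mg/kg); untreated controls, nine mice. Tumor volume = 0.5 × length × width²; inhibition (%) = (1 − Vt/Vc) × 100 on day 20.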

Mus musculus [26] = experiment: Percent treated was determined after administration at 100 mg/kg orally; type: functional; conditions: route oral; in short: as §5
Mus musculus [27] = experiment: Weight change in M5076 mouse reticulum cell sarcoma after administration at 200 mg/kg orally; type: functional; conditions: route oral; in short: as §6
Mus musculus [28] = experiment: Percent inhibition against M5076 mouse reticulum cell sarcoma after administration at 300 mg/kg orally on day 20; type: functional; conditions: M5076, 480 h, route oral; in short: as §8
PC-13 = experiment: Tested in vitro against PC-13 human lung large cell carcinoma; type: functional, cell-based; in short: as §7
KKLS = experiment: Tested in vitro against KKLS human stomach adenocarcinoma; type: functional, cell-based; in short: as §7
A-375 = experiment: Tested in vitro against A-375 cell line human melanoma; type: functional, cell-based; in short: as §7
Mus musculus [29] = experiment: Percent inhibition against M5076 mouse reticulum cell sarcoma after administration at 400 mg/kg orally on day 20; type: functional; conditions: M5076, 480 h, route oral; in short: as §8
Mus musculus [30] = experiment: Tested for 60-day survivors after administration at 400 mg/kg orally in M5076 mouse reticulum cell sarcoma; type: functional; conditions: route oral; in short: as §1
HT-1080 = experiment: Tested in vitro against HT1080 cell line human fibrosarcoma; type: functional, cell-based; in short: as §7
L1210 = experiment: Tested in vitro inhibitory activity against murine leukemia L1210; type: functional, cell-based; conditions: Mus musculus; in short: as §7
Mus musculus [31] = experiment: Weight change in M5076 mouse reticulum cell sarcoma after administration at 100 mg/kg orally; type: functional; conditions: route oral; in short: as §6
QG-95 = experiment: Tested in vitro against QG-95 human squamous cell carcinoma; type: functional, cell-based; in short: as §7
Mus musculus [32] = experiment: Weight change in M5076 mouse reticulum cell sarcoma after administration at 400 mg/kg orally; type: functional; conditions: route oral; in short: as §6
Mus musculus [33] = experiment: Percent treated was determined after administration at 300 mg/kg orally; type: functional; conditions: route oral; in short: as §5
MKN-45 = experiment: Tested in vitro against MKN-45 human stomach adenocarcinoma; type: functional, cell-based; conditions: MKN-45, Stomach; in short: as §7
[34] = Tested in vitro inhibitory activity against human oral epidermoid carcinoma KB cells; type: functional, cell-based; in short: as §7
Mus musculus [35] = experiment: Tested for 60-day survivors after administration at 300 mg/kg orally in M5076 mouse reticulum cell sarcoma; type: functional; conditions: route oral; in short: as §1
[36] = tested on: KATO III stomach cancer cell line; experiment: Tested in vitro against KATO-III human stomach adenocarcinoma; type: functional, cell-based; in short: as §7
MCF7 = experiment: Tested in vitro against MCF-7 human breast adenocarcinoma; type: functional, cell-based; in short: as §7
Mus musculus [37] = experiment: Percent inhibition against M5076 mouse reticulum cell sarcoma after administration at 200 mg/kg orally on day 20; type: functional; conditions: M5076, 480 h, route oral; in short: as §8
OST = experiment: Tested in vitro against OST human osteosarcoma; type: functional, cell-based; in short: as §7
HOS-TE85 = experiment: Tested in vitro against MNNG/HOS cell line human osteosarcoma; type: functional, cell-based; in short: as §7
SW48 = experiment: Tested in vitro against SW-48 human colon adenocarcinoma; type: functional, cell-based; in short: as §7
Mus musculus [38] = experiment: Percent treated was determined after administration at 200 mg/kg orally; type: functional; conditions: route oral; in short: as §5

O=c1[nH]cc(F)c(=O)[nH]1 [FLUOROURACIL]
Survivors (Mus musculus [1]): 6 | Survivors (Mus musculus [2]): 6 | Survivors (Mus musculus [3]): 6 | inhibition in vivo at 40 mg/kg (Mus musculus [4]): 17% | Weight change (Mus musculus [5]): 2.1 g | inhibition in vivo at 50 mg/kg (Mus musculus [6]): 28% | Weight change (Mus musculus [7]): 2.4 g | T/C (Mus musculus [8]): 86% | Survivors (Mus musculus [9]): 6 | Weight change (Mus musculus [10]): 1.4 g | T/C (Mus musculus [11]): 85% | inhibition in vivo at 20 mg/kg (Mus musculus [12]): 6% | T/C (Mus musculus [13]): 79% | Weight change (Mus musculus [14]): 2.4 g | inhibition in vivo at 10 mg/kg (Mus musculus [15]): 1% | Weight change (Mus musculus [16]): 2.2 g | T/C (Mus musculus [17]): 79% | Survivors (Mus musculus [18]): 6 | T/C (Mus musculus [19]): 94% | inhibition in vivo at 30 mg/kg (Mus musculus [20]): 9%

Cl.N#C[C@H]1[C@H](O)[C@@H](CO)O[C@H]1n1ccc(N)nc1=O
T/C (Mus musculus [21]): 133% | Weight change (Mus musculus [22]): 1 g | IC50 (ST-KM-1): 9.71 µM | Survivors (Mus musculus [23]): 2 | IC50 (PC-9): 15.3 µM | IC50 (PC-8): 15.9 µM | Survivors (Mus musculus [24]): 0 | IC50 (COLO 320): 1.4 µM | inhibition in vivo at 100 mg/kg (Mus musculus [25]): 79% | T/C (Mus musculus [26]): 118% | Weight change (Mus musculus [27]): 2 g | inhibition in vivo at 300 mg/kg (Mus musculus [28]): 97% | IC50 (PC-13): 86.8 µM | IC50 (KKLS): 350 µM | IC50 (A-375): 1.4 µM | inhibition in vivo at 400 mg/kg (Mus musculus [29]): 99% | Survivors (Mus musculus [30]): 1 | IC50 (HT-1080): 0.53 µM | IC50 (L1210): 0.53 µM | Weight change (Mus musculus [31]): 1.7 g | IC50 (QG-95): 138 µM | Weight change (Mus musculus [32]): 1.1 g | T/C (Mus musculus [33]): 120% | IC50 (MKN-45): 15.9 µM | IC50 [34]: 5.2 µM | Survivors (Mus musculus [35]): 0 | IC50 [36]: 55.6 µM | IC50 (MCF7): 1.75 µM | inhibition in vivo at 200 mg/kg (Mus musculus [37]): 93% | IC50 (OST): 22.2 µM | IC50 (HOS-TE85): 23.6 µM | IC50 (SW48): > 350 µM | T/C (Mus musculus [38]): 136%
